In ChEMBL document CHEMBL5356951, “Semisynthetic polymyxins with potent antibacterial activity and reduced kidney cell toxicity” (RSC Med Chem, 2023):
Values after ≈ are worked out from the molar mass of the structure shown. Positions of bridges follow the written chain, without caps; N, C: chain ends. Non-standard residues stand in square brackets, D forms with d. Residues, ends and D or L forms follow the SMILES beside them. *: point of attachment. X1 = CC[C@H](C)CCCCC(=O)*; Dab = NCC[C@H](N)C(=O)O

Key:
Escherichia coli [1] = test: Antibacterial activity against Escherichia coli ATCC 25922 assessed as bacterial growth inhibition by broth microdilution assay; type: functional
How it was run: (§1)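 Broth microdilution. Bacteria from glycerol stocks were grown overnight on blood agar at 37 °C, then colonies were suspended in TSB and grown to OD600 0.5. Compounds were dissolved in DMSO at 6.4 mg mL−1 (stock) and serially diluted in CAMHB (Mg2+ 12.5, Ca2+ 20 μg mL−1) in polypropylene plates. Inoculum was 10^6 CFU mL−1 final, incubated at 37 °C. MIC = lowest concentration without visible growth; values consistent across at least triplicate experiments.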

Escherichia coli [2] = test: Antibacterial activity against Escherichia coli 1313 assessed as bacterial growth inhibition by broth microdilution assay; type: functional; how it was run: as §1
Escherichia coli [3] = test: Antibacterial activity against multidrug-resistant Escherichia coli NCTC 13846 assessed as bacterial growth inhibition by broth microdilution assay; type: functional
How it was run: (§2)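 Broth microdilution MIC. Strains grown overnight on blood agar at 37 °C, colonies suspended in TSB and grown to OD600 0.5. Compounds dissolved in DMSO (6.4 mg mL−1 stock), diluted serially in CAMHB (12.5 μg mL−1 Mg2+, 20 μg mL−1 Ca2+) on polypropylene plates. Final inoculum 10^6 CFU mL−1, 37 °C under gas-permeable membrane. MIC is the lowest concentration with no visible growth, consistent across at least triplicate experiments.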

Klebsiella pneumoniae [4] = test: Antibacterial activity against Klebsiella pneumoniae ATCC 13883 assessed as bacterial growth inhibition by broth microdilution assay; type: functional; how it was run: as §1
Klebsiella pneumoniae [5] = test: Antibacterial activity against Klebsiella pneumoniae JS-123 assessed as bacterial growth inhibition by broth microdilution assay; type: functional; how it was run: as §1
Klebsiella pneumoniae [6] = test: Antibacterial activity against Klebsiella pneumoniae NCTC 13443 assessed as bacterial growth inhibition by broth microdilution assay; type: functional; how it was run: as §1
Acinetobacter baumannii [7] = test: Antibacterial activity against Acinetobacter baumannii ATCC 19606 assessed as bacterial growth inhibition by broth microdilution assay; type: functional; how it was run: as §2
Acinetobacter baumannii [8] = test: Antibacterial activity against Acinetobacter baumannii ATCC 17978 assessed as bacterial growth inhibition by broth microdilution assay; type: functional; how it was run: as §2
Acinetobacter baumannii [9] = test: Antibacterial activity against multidrug-resistant Acinetobacter baumannii assessed as bacterial growth inhibition by broth microdilution assay; type: functional; how it was run: as §2
Acinetobacter baumannii [10] = test: Antibacterial activity against Acinetobacter baumannii 2018-006 assessed as bacterial growth inhibition by broth microdilution assay; type: functional; how it was run: as §2
Pseudomonas aeruginosa [11] = test: Antibacterial activity against Pseudomonas aeruginosa ATCC 27853 assessed as bacterial growth inhibition by broth microdilution assay; type: functional; how it was run: as §1
Pseudomonas aeruginosa [12] = test: Antibacterial activity against Pseudomonas aeruginosa NRZ 08418 assessed as bacterial growth inhibition by broth microdilution assay; type: functional; how it was run: as §1
Pseudomonas aeruginosa [13] = test: Antibacterial activity against Pseudomonas aeruginosa NRZ 03961 assessed as bacterial growth inhibition by broth microdilution assay; type: functional; how it was run: as §1
[14] = Cytotoxicity against human ciPTEC cells assessed as reduction in cell viability at 250 uM incubated for 24 hrs by PrestoBlue reagent based fluorescence assay; type: toxicity
How it was run: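 Differentiated ciPTEC-14.4 (conditionally immortalized) cells were washed with HBSS and then exposed to 250 μM compound in serum-free supplemented DMEM/F-12 for 24 h at 37 °C. After an HBSS wash, cells were incubated with 10% PrestoBlue in HBSS at 37 °C in the dark. Fluorescence was read at ex 530/em 590 nm, background-corrected, and expressed relative to medium-only cells; triplicates.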

[15] = Cytotoxicity against human ciPTEC cells assessed as reduction in cell viability incubated for 24 hrs by PrestoBlue reagent based fluorescence assay; type: toxicity; conditions: read-out: TC50
How it was run: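 ciPTEC-14.4 cells, differentiated, were treated for 24 h at 37 °C with compound at 100, 250, 500 or 1000 μM in serum-free DMEM/F-12 with insulin, transferrin, selenium, hydrocortisone, EGF and triiodothyronine. Viability was measured with 10% PrestoBlue in HBSS (fluorescence ex 530/em 590 nm), corrected for reagent background and normalized to untreated, medium-only control.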

Escherichia coli [16] = test: Synergistic antibacterial activity against polymyxin-resistant Escherichia coli assessed as fractional inhibitory concentration index incubated for 18 hrs in presence of novobiocin by checkerboard assay; type: functional
How it was run: (§3)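 8 × 8 checkerboard (64 combinations, each in triplicate) against E. coli EQAS mcr-2, grown to OD600 0.5 in TSB after overnight blood agar culture. Antibiotic and synergist serially diluted in CAMHB (12.5 μg mL−1 Mg2+, 20 μg mL−1 Ca2+), inoculum 10^6 CFU mL−1, 37 °C for 18 h. OD600 normalized to growth and no-growth controls. FICi calculated from minimal synergistic concentrations and single-agent MICs; ≤0.5 taken as synergy.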

Escherichia coli [17] = test: Synergistic antibacterial activity against polymyxin-resistant Escherichia coli assessed as fractional inhibitory concentration index incubated for 18 hrs in presence of rifampicin by checkerboard assay; type: functional; how it was run: as §3
Escherichia coli [18] = test: Synergistic antibacterial activity against polymyxin-resistant Escherichia coli assessed as fractional inhibitory concentration index incubated for 18 hrs in presence of erythromycin by checkerboard assay; type: functional; how it was run: as §3

## CC[C@H](C)CCCCC(=O)N[C@@H](CCN)C(=O)N[C@H](C(=O)N[C@@H](CCN)C(=O)N[C@H]1CCNC(=O)[C@H]([C@@H](C)O)NC(=O)[C@H](CCN)NC(=O)[C@H](CCN)NC(=O)[C@H](CC(C)C)NC(=O)[C@@H](Cc2ccccc2)NC(=O)[C@H](CCN)NC1=O)[C@@H](C)O (X1-[Dab]T[Dab][Dab][Dab][dF]L[Dab][Dab]T; lactam 4-C)
Escherichia coli [1]
  MIC: 1 µg/mL (≈ 0.831 µM)
Escherichia coli [2]
  MIC: 0.125 µg/mL (≈ 0.104 µM)
Escherichia coli [3]
  MIC: 4 µg/mL (≈ 3.32 µM)
Klebsiella pneumoniae [4]
  MIC: 0.25 µg/mL (≈ 0.208 µM)
Klebsiella pneumoniae [5]
  MIC: 0.25 µg/mL (≈ 0.208 µM)
Klebsiella pneumoniae [6]
  MIC: 0.5 µg/mL (≈ 0.415 µM)
Acinetobacter baumannii [7]
  MIC: 0.25 µg/mL (≈ 0.208 µM)
Acinetobacter baumannii [8]
  MIC: 0.25 µg/mL (≈ 0.208 µM)
Acinetobacter baumannii [9]
  MIC: 0.5 µg/mL (≈ 0.415 µM)
Acinetobacter baumannii [10]
  MIC: 0.125 µg/mL (≈ 0.104 µM)
Pseudomonas aeruginosa [11]
  MIC: 1 µg/mL (≈ 0.831 µM)
Pseudomonas aeruginosa [12]
  MIC: 1 µg/mL (≈ 0.831 µM)
Pseudomonas aeruginosa [13]
  MIC: 1 µg/mL (≈ 0.831 µM)
[14]
  Activity: 85%
[15]
  CC50 at 24 h: 1480 µM

## CC(C)C[C@@H]1NC(=O)[C@@H](Cc2ccccc2)NC(=O)[C@H](CCN)NC(=O)[C@@H](NC(=O)[C@H](CCN)NC(=O)[C@@H](NC(=O)[C@H](N)CSSCCC2CCCCC2)[C@@H](C)O)CCNC(=O)[C@H]([C@@H](C)O)NC(=O)[C@H](CCN)NC(=O)[C@H](CCN)NC1=O
Escherichia coli [1]
  MIC: 1 µg/mL (≈ 0.827 µM)
Escherichia coli [2]
  MIC: 2 µg/mL (≈ 1.65 µM)
Escherichia coli [3]
  MIC: 8 µg/mL (≈ 6.62 µM)
Klebsiella pneumoniae [4]
  MIC: 1 µg/mL (≈ 0.827 µM)
Klebsiella pneumoniae [5]
  MIC: 2 µg/mL (≈ 1.65 µM)
Klebsiella pneumoniae [6]
  MIC: 2 µg/mL (≈ 1.65 µM)
Acinetobacter baumannii [7]
  MIC: 0.5 µg/mL (≈ 0.414 µM)
Acinetobacter baumannii [8]
  MIC: 1 µg/mL (≈ 0.827 µM)
Acinetobacter baumannii [9]
  MIC: 1 µg/mL (≈ 0.827 µM)
Acinetobacter baumannii [10]
  MIC: 0.5 µg/mL (≈ 0.414 µM)
Pseudomonas aeruginosa [11]
  MIC: 2 µg/mL (≈ 1.65 µM)
Pseudomonas aeruginosa [12]
  MIC: 4 µg/mL (≈ 3.31 µM)
Pseudomonas aeruginosa [13]
  MIC: 4 µg/mL (≈ 3.31 µM)
[14]
  Activity: > 50%

## CC(C)C[C@@H]1NC(=O)[C@@H](Cc2ccccc2)NC(=O)[C@H](CCN)NC(=O)[C@@H](NC(=O)[C@H](CCN)NC(=O)[C@@H](NC(=O)[C@H](N)CSSCc2cccc(Cl)c2)[C@@H](C)O)CCNC(=O)[C@H]([C@@H](C)O)NC(=O)[C@H](CCN)NC(=O)[C@H](CCN)NC1=O
Escherichia coli [1]
  MIC: 1 µg/mL (≈ 0.818 µM)
Escherichia coli [2]
  MIC: 0.125 µg/mL (≈ 0.102 µM)
Escherichia coli [3]
  MIC: 4 µg/mL (≈ 3.27 µM)
Klebsiella pneumoniae [4]
  MIC: 0.5 µg/mL (≈ 0.409 µM)
Klebsiella pneumoniae [5]
  MIC: 0.25 µg/mL (≈ 0.204 µM)
Klebsiella pneumoniae [6]
  MIC: 0.25 µg/mL (≈ 0.204 µM)
Acinetobacter baumannii [7]
  MIC: 1 µg/mL (≈ 0.818 µM)
Acinetobacter baumannii [8]
  MIC: 1 µg/mL (≈ 0.818 µM)
Acinetobacter baumannii [9]
  MIC: 4 µg/mL (≈ 3.27 µM)
Acinetobacter baumannii [10]
  MIC: 2 µg/mL (≈ 1.64 µM)
Pseudomonas aeruginosa [11]
  MIC: 4 µg/mL (≈ 3.27 µM)
Pseudomonas aeruginosa [12]
  MIC: 2 µg/mL (≈ 1.64 µM)
Pseudomonas aeruginosa [13]
  MIC: 1 µg/mL (≈ 0.818 µM)
[14]
  Activity: > 50%

## CC(C)CCSSC[C@@H](N)C(=O)N[C@H](C(=O)N[C@@H](CN)C(=O)N[C@H]1CCNC(=O)[C@H]([C@@H](C)O)NC(=O)[C@H](CCN)NC(=O)[C@H](CCN)NC(=O)[C@H](CC(C)C)NC(=O)[C@@H](Cc2ccccc2)NC(=O)[C@H](CCN)NC1=O)[C@@H](C)O
Escherichia coli [1]
  MIC: 1 µg/mL (≈ 0.866 µM)
Escherichia coli [2]
  MIC: ≤ 0.125 µg/mL
Escherichia coli [3]
  MIC: 4 µg/mL (≈ 3.46 µM)
Klebsiella pneumoniae [4]
  MIC: 0.25 µg/mL (≈ 0.217 µM)
Klebsiella pneumoniae [5]
  MIC: 0.25 µg/mL (≈ 0.217 µM)
Klebsiella pneumoniae [6]
  MIC: 0.25 µg/mL (≈ 0.217 µM)
Acinetobacter baumannii [7]
  MIC: 0.25 µg/mL (≈ 0.217 µM)
Acinetobacter baumannii [8]
  MIC: 0.25 µg/mL (≈ 0.217 µM)
Acinetobacter baumannii [9]
  MIC: 0.25 µg/mL (≈ 0.217 µM)
Acinetobacter baumannii [10]
  MIC: 0.25 µg/mL (≈ 0.217 µM)
Pseudomonas aeruginosa [11]
  MIC: 1 µg/mL (≈ 0.866 µM)
Pseudomonas aeruginosa [12]
  MIC: 1 µg/mL (≈ 0.866 µM)
Pseudomonas aeruginosa [13]
  MIC: 1 µg/mL (≈ 0.866 µM)
[15]
  CC50 at 24 h: 130 µM
Escherichia coli [16]
  fractional inhibitory concentration index (FICI): 0.19
Escherichia coli [17]
  fractional inhibitory concentration index (FICI): 0.14
Escherichia coli [18]
  fractional inhibitory concentration index (FICI): 0.27

## CC(C)CCSSC[C@@H](N)C(=O)N[C@H](C(=O)N[C@@H](CCN)C(=O)N[C@H]1CCNC(=O)[C@H]([C@@H](C)O)NC(=O)[C@H](CCN)NC(=O)[C@H](CCN)NC(=O)[C@H](CC(C)C)NC(=O)[C@@H](Cc2ccccc2)NC(=O)[C@H](CCN)NC1=O)[C@@H](C)O
Escherichia coli [1]
  MIC: 1 µg/mL (≈ 0.856 µM)
Escherichia coli [2]
  MIC: ≤ 0.125 µg/mL
Escherichia coli [3]
  MIC: 8 µg/mL (≈ 6.85 µM)
Klebsiella pneumoniae [4]
  MIC: 0.5 µg/mL (≈ 0.428 µM)
Klebsiella pneumoniae [5]
  MIC: 0.25 µg/mL (≈ 0.214 µM)
Klebsiella pneumoniae [6]
  MIC: 0.5 µg/mL (≈ 0.428 µM)
Acinetobacter baumannii [7]
  MIC: 0.5 µg/mL (≈ 0.428 µM)
Acinetobacter baumannii [8]
  MIC: 1 µg/mL (≈ 0.856 µM)
Acinetobacter baumannii [9]
  MIC: 1 µg/mL (≈ 0.856 µM)
Acinetobacter baumannii [10]
  MIC: 0.5 µg/mL (≈ 0.428 µM)
Pseudomonas aeruginosa [11]
  MIC: 1 µg/mL (≈ 0.856 µM)
Pseudomonas aeruginosa [12]
  MIC: 1 µg/mL (≈ 0.856 µM)
Pseudomonas aeruginosa [13]
  MIC: 2 µg/mL (≈ 1.71 µM)
[14]
  Activity: > 50%
